Published values of several laboratories.
Compare with care: the assays were run in different laboratories.
CA1: Carbonic anhydrase 1 (CA1, Homo sapiens, UniProt P00915)
ADRA2A: Alpha-2A adrenergic receptor (ADRA2A, Homo sapiens, UniProt P08913)
CA2: Carbonic anhydrase 2 (CA2, Homo sapiens, UniProt P00918)

SMILES | target | effect on | mode | method | Ki [nM]
NS(=O)(=O)c1nnc(NC(=O)C2CCC3(CCCCC3)C2)s1 (stereo not drawn) | CA1 | enzyme activity | inhibitor | stopped-flow | 220
CC(C)(C(=O)O)c1ccc(C(O)CCCN2CCC(C(O)(c3ccccc3)c3ccccc3)CC2)cc1 (stereo not drawn) | CA1 | enzyme activity | inhibitor | – | 13100
Cc1cc(Oc2ncccc2CN2CCN(c3ccccn3)CC2)ccc1-c1c(C)c(=O)[nH]c(=O)n1C | ADRA2A | ligand displacement | – | radioligand | 123
COc1ccc(-n2cc(COC(=O)c3ccc(=O)oc3)nn2)cc1 | CA1 | enzyme activity | inhibitor | stopped-flow | > 100000
Cc1cc(Oc2ncccc2CN2CCN(Cc3ccccc3Cl)CC2)ccc1-c1c(C)c(=O)[nH]c(=O)n1C | ADRA2A | ligand displacement | – | radioligand | 81.2
Cc1ccc(-n2cc(CNC(=O)c3ccc(=O)oc3)nn2)cc1 | CA1 | enzyme activity | inhibitor | stopped-flow | > 100000
COc1ccc(N2CCN(Cc3cccnc3Oc3ccc(-c4c(C)c(=O)[nH]c(=O)n4C)c(C)c3)CC2)cc1 | ADRA2A | ligand displacement | – | radioligand | 1320
O=C(Oc1ccc(Br)cc1)c1ccc(=O)oc1 | CA1 | enzyme activity | inhibitor | stopped-flow | > 100000
Cc1cc(Oc2ncccc2CN2CCN(c3c(C)cccc3C)CC2)ccc1-c1c(C)c(=O)[nH]c(=O)n1C | ADRA2A | ligand displacement | – | radioligand | 731
CCOCCn1c(C2CCN(CCc3ccc(C(C)(C)C(=O)O)cc3)CC2)nc2ccccc21 | CA1 | enzyme activity | inhibitor | – | 9530
NS(=O)(=O)c1cnc(NC(=O)CC2CCCCC2)s1 | CA1 | enzyme activity | inhibitor | stopped-flow | 1580
CC1=C(/C=C/C(C)=C/C=C/C(C)=C\C(=O)O)C(C)(C)CCC1 | CA2 | enzyme activity | inhibitor | absorbance | 6900
Cc1cc(Oc2ncccc2CN2CCN(c3ccc([N+](=O)[O-])cc3C(F)(F)F)CC2)ccc1-c1c(C)c(=O)[nH]c(=O)n1C | ADRA2A | ligand displacement | – | radioligand | 2110
NS(=O)(=O)c1nnc(NC(=O)C2CCC3(CCCC3)CC2)s1 | CA2 | enzyme activity | inhibitor | stopped-flow | 59.4
O=c1[nH]c(=O)n([C@H]2C[C@H](O)[C@@H](CO)O2)cc1/C=C/Br | CA1 | enzyme activity | inhibitor | – | 8390
Cc1cc(Oc2ncccc2CN2CCN(c3ccccc3C#N)CC2)ccc1-c1c(C)c(=O)[nH]c(=O)n1C | ADRA2A | ligand displacement | – | radioligand | 128
O=C(NCc1cn(-c2ccccc2)nn1)c1ccc(=O)oc1 | CA1 | enzyme activity | inhibitor | stopped-flow | > 100000
COc1cc(C)c(/C=C/C(C)=C/C=C/C(C)=C/C(=O)O)c(C)c1C | CA2 | enzyme activity | inhibitor | absorbance | 7940
